These results are taken from ChEMBL document CHEMBL1157864, “Synthesis of some novel 2-substituted-5-[isopropylthiazole] clubbed 1,2,4-triazole and 1,3,4-oxadiazoles as potential antimicrobial and antitubercular agents” (Eur J Med Chem, 2010).

Holding throughout (assay type): functional
In test [1] the test system is Escherichia coli. The test is described as follows: Antimicrobial activity against Escherichia coli ATCC 10536 after 24 hrs by broth microdilution assay. The note with it: ATCC 10536, 24 h. Summed up:
(§1)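 Broth dilution MIC. Stock is 10 mg compound in 1 mL DMSO, serially diluted in Mueller–Hinton broth for bacteria or Sabouraud liquid medium for yeasts and mould. Tubes are inoculated at 10⁵ cfu/mL and incubated at 37 °C for 24 h. Controls are medium alone and medium with DMSO at matching dilutions. MIC is the lowest concentration giving complete growth inhibition.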
In general terms: Dilution methods test growth across graded concentrations, often in twofold steps.

The subject of test [2] is Saccharomyces cerevisiae. The test is described as follows: Antimicrobial activity against Saccharomyces cerevisiae ATCC 9763 after 24 hrs by broth microdilution assay. The note with it: ATCC 9763, 24 h. In outline:
as §1

The test system of test [3] is Aspergillus niger. The experiment in a line: Antimicrobial activity against Aspergillus niger ATCC 6275 after 24 hrs by broth microdilution assay. The note with it: ATCC 6275, 24 h. In outline:
as §1

For test [4], the system named is Candida tropicalis. The experiment in a line: Antimicrobial activity against Candida tropicalis ATCC 1369 after 24 hrs by broth microdilution assay. The following applies: ATCC 1369, 24 h. In outline: as §1
The test system of test [5] is Mycobacterium tuberculosis. The test is described as follows: Antimycobacterial activity against Mycobacterium tuberculosis H37Rv after 21 days by broth dilution assay. The note with it: 504 h. In outline: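 Middlebrook 7H9 broth with 10% albumin-dextrose-catalase and 0.2% glycerol; frozen culture thawed, diluted to 10⁵ cfu/mL and used as inoculum. Compounds taken up in DMSO and diluted twice in broth, 1.3% DMSO final. Incubated at 37 °C. Growth judged by eye against drug-free and inoculum-free controls and isoniazid. MIC is the lowest concentration inhibiting ≥99% of the starting population.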

Test [6] has as its system Klebsiella pneumoniae. The test is described as follows: Antimicrobial activity against Klebsiella pneumoniae ATCC 10031 after 24 hrs by broth microdilution assay. The note with it: ATCC 10031, 24 h. Summed up:
as §1

For test [7], the system named is Pseudomonas aeruginosa. The experiment in a line: Antimicrobial activity against Pseudomonas aeruginosa ATCC 10145 after 24 hrs by broth microdilution assay. The note with it: ATCC 10145, 24 h. Summed up:
as §1

Test [8] relates to Bacillus subtilis. The experiment in a line: Antimicrobial activity against Bacillus subtilis ATCC 60511 after 24 hrs by broth microdilution assay. The note with it: ATCC 60511, 24 h. In outline: as §1
Test [9] concerns Staphylococcus aureus. The experiment in a line: Antimicrobial activity against Staphylococcus aureus ATCC 11632 after 24 hrs by broth microdilution assay. The following applies: ATCC 11632, 24 h. In outline:
as §1

Test [10] relates to Enterococcus faecalis. The test is described as follows: Antimicrobial activity against Streptococcus faecalis ATCC 14506 after 24 hrs by broth microdilution assay. The note with it: ATCC 14506, 24 h. Summed up: as §1

Each structure is given as a SMILES string. Converted amounts (≈) assume the structure as drawn.

What is called MIC is the smallest concentration in the dilution series that meets the test's criterion for growth inhibition. Read a low MIC as inhibition by little substance. Consider `CC(C)c1csc(-c2nnc(S)n2/N=C/c2ccc[nH]2)n1`, for which the MIC worked out at 62.5 µg/mL (≈ 196 µM) in [1]; 31.2 µg/mL (≈ 98.1 µM) in test [2]; 16 µg/mL (≈ 50.2 µM) in test [3]; 62.5 µg/mL (≈ 196 µM) in test [4]; 31.2 µg/mL (≈ 98.1 µM) in test [5]; 31.2 µg/mL (≈ 98.1 µM) in test [6]. The MIC in [7] is 62.5 µg/mL (≈ 196 µM); in test [8], 62.5 µg/mL (≈ 196 µM); in [9], 31.2 µg/mL (≈ 98.1 µM); in test [10] it was 31.2 µg/mL (≈ 98.1 µM).

Turning to `COc1cc(/C=N/n2c(S)nnc2-c2nc(C(C)C)cs2)ccc1O`, the MIC in test [1] turned out to be 125 µg/mL (≈ 333 µM); in test [2], 250 µg/mL (≈ 666 µM); in [3] it was 125 µg/mL (≈ 333 µM); in [4] it was 125 µg/mL (≈ 333 µM); in [5] it was 62.5 µg/mL (≈ 166 µM); in [6] it was 125 µg/mL (≈ 333 µM). Besides, the MIC came to 125 µg/mL (≈ 333 µM) in test [7], 125 µg/mL (≈ 333 µM) in test [8], 250 µg/mL (≈ 666 µM) in test [9] and 125 µg/mL (≈ 333 µM) in [10].

As for `CC(C)c1csc(-c2nnc3sc(-c4ccc(Cl)cc4)nn23)n1`, the MIC in test [1] came to 16 µg/mL (≈ 44.2 µM); in test [2], 31.2 µg/mL (≈ 86.4 µM); in test [3] it was 125 µg/mL (≈ 345 µM); in test [4], 31.2 µg/mL (≈ 86.4 µM); in [5], 8 µg/mL (≈ 22.1 µM); in [6] it was 16 µg/mL (≈ 44.2 µM). Also, the MIC worked out at 8 µg/mL (≈ 22.1 µM) in test [7], 8 µg/mL (≈ 22.1 µM) in test [8], 8 µg/mL (≈ 22.1 µM) in test [9] and 16 µg/mL (≈ 44.2 µM) in test [10].

On to `COc1ccc(/C=N/n2c(S)nnc2-c2nc(C(C)C)cs2)cc1`, for which the minimal inhibitory concentration (MIC) in [1] is 31.2 µg/mL (≈ 86.9 µM); in test [2], 62.5 µg/mL (≈ 174 µM); in [3] it was 62.5 µg/mL (≈ 174 µM); in test [4] it was 62.5 µg/mL (≈ 174 µM); in test [5], 31.2 µg/mL (≈ 86.9 µM); in test [6], 16 µg/mL (≈ 44.5 µM). Also, the MIC in test [7], in test [8], in test [9] and in test [10] was 31.2 µg/mL (≈ 86.9 µM) throughout.

Regarding `CC(C)c1csc(-c2nnc(S)n2/N=C/c2ccccc2O)n1`, the MIC came out at 250 µg/mL (≈ 724 µM) in [1]; 125 µg/mL (≈ 362 µM) in test [2]; 125 µg/mL (≈ 362 µM) in [3]; 125 µg/mL (≈ 362 µM) in test [4]; 62.5 µg/mL (≈ 181 µM) in test [5]; 250 µg/mL (≈ 724 µM) in test [6]. Also, the MIC in test [7], in test [8], in test [9] and in [10] was 250 µg/mL (≈ 724 µM) in each case.

In the case of `CC(C)c1csc(-c2nnc(S)n2-c2ccccc2)n1`, the MIC in test [1] worked out at 16 µg/mL (≈ 52.9 µM); in test [2] it was 8 µg/mL (≈ 26.5 µM); in test [3], 16 µg/mL (≈ 52.9 µM); in [4], 16 µg/mL (≈ 52.9 µM); in test [5], 31.2 µg/mL (≈ 103 µM); in [6] it was 31.2 µg/mL (≈ 103 µM). For the same compound, the MIC in test [7] was determined as 31.2 µg/mL (≈ 103 µM); in test [8], 16 µg/mL (≈ 52.9 µM); in test [9], 16 µg/mL (≈ 52.9 µM); in test [10], 125 µg/mL (≈ 413 µM).

Regarding `CSc1nnc(-c2nc(C(C)C)cs2)n1-c1ccccc1`, the MIC in test [1] was 62.5 µg/mL (≈ 198 µM); in test [2] it was 16 µg/mL (≈ 50.6 µM); in test [3] it was 31.2 µg/mL (≈ 98.8 µM); in test [4] it was 16 µg/mL (≈ 50.6 µM); in test [5], 62.5 µg/mL (≈ 198 µM); in [6], 31.2 µg/mL (≈ 98.8 µM). Moreover, the MIC in [7] stood at 16 µg/mL (≈ 50.6 µM); in test [8], 31.2 µg/mL (≈ 98.8 µM); in test [9], 16 µg/mL (≈ 50.6 µM); in test [10], 16 µg/mL (≈ 50.6 µM).

As for `O=C(O)c1cn(C2CC2)c2cc(N3CCNCC3)c(F)cc2c1=O` [CIPROFLOXACIN], the MIC in [1] was at most 1 µg/mL; in [6] it was at most 1 µg/mL; in test [7], 5 µg/mL (≈ 15.1 µM); in test [8], at most 1 µg/mL; in test [9], at most 5 µg/mL; in test [10], at most 5 µg/mL.

`OC(Cn1cncn1)(Cn1cncn1)c1ccc(F)cc1F` [FLUCONAZOLE]: the MIC in test [2], in test [3] and in test [4] was at most 1 µg/mL throughout.

In the case of `NNC(=O)c1ccncc1` [ISONIAZID], in test [5], the MIC worked out at 0.25 µg/mL (≈ 1.82 µM).

As to `CCn1cc(C(=O)O)c(=O)c2cc(F)c(N3CCNCC3)cc21` [NORFLOXACIN], the MIC is at most 1 µg/mL in [1]; at most 1 µg/mL in [6]; 5 µg/mL (≈ 15.7 µM) in test [7]; at most 1 µg/mL in test [8]; 5 µg/mL (≈ 15.7 µM) in [9]; 5 µg/mL (≈ 15.7 µM) in [10].
